Calls of active or inactive are those of the source. The calls are words filed in the database; no cut-off is given here.
Assays:
BT-474 [1] = test: Antitumor activity against human BT474 cells xenografted in nude-foxn1nu mouse assessed as reduction in tumor growth at 10 mg/kg, ip qd administered day after injection of cells after 14 days relative to control; type: functional; parameters: scale not given: the % may be the effect or the level left; settings: route intraperitoneal
Method in brief: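 Female 5–6-week hsd:athymic nude-foxn1nu mice (5 per group) received 2–5 × 10^6 BT474 cells per 200 µl subcutaneously in the right flank. Dosing at 10 mg/kg ip once daily began the next day. Tumours were measured thrice weekly, with volume = length × width² × 0.5. The study ended at 14 days against a vehicle group.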

MCF7 [2] = test: Antitumor activity against human MCF7 cells expressing VEGFR3 xenografted in nude-foxn1nu mouse assessed as reduction in tumor growth at 60 mg/kg, ip qd administered day after injection of cells after 21 days relative to control; type: functional; parameters: scale not given: the % may be the effect or the level left; settings: route intraperitoneal
Method in brief: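 Female 5–6-week hsd:athymic nude-foxn1nu mice (5 per group) were given 2–5 × 10^6 MCF7-VEGFR-3 cells per 200 µl subcutaneously in the right flank. From the next day they received 60 mg/kg ip once daily or PBS vehicle for 21 days. Tumours were measured thrice weekly (volume = length × width² × 0.5), then excised and weighed at sacrifice.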

MCF7 [3] = test: Antitumor activity against human MCF7 cells expressing VEGFR3 xenografted in nude-foxn1nu mouse assessed as reduction in tumor growth at 30 mg/kg after 21 days relative to control; type: functional, organism-based; parameters: dose 30 mg/kg
COLO 205 = test: Cytotoxicity against human COLO205 cells assessed as cell viability after 72 hrs by MTS assay; type: functional, cell-based; settings: COLO 205, 72 h
Method in brief: (§1)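 MTS viability assay, read as mitochondrial dehydrogenase activity of metabolically active cells. Cells were seeded at 5.0 × 10^3 per well and attached overnight. Fresh medium with or without compound was added, followed by 72 h exposure at increasing concentrations. Error shown as ±SEM.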

SAOS-2 = test: Cytotoxicity against human Saos2 cells after 72 hrs by MTS assay; type: functional, cell-based; settings: SAOS-2, 72 h; method in brief: as §1
A-375 = test: Cytotoxicity against human A375 cells after 72 hrs by MTS assay; type: functional, cell-based; settings: A-375, 72 h; method in brief: as §1
MCF7 [4] = test: Cytotoxicity against human MCF7 cells assessed as cell viability at 1 uM after 48 hrs by MTS assay; type: functional, cell-based
Method in brief: (§2)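 Viability measured by MTS after 48 h exposure. Cells were seeded at 5.0 × 10^3 per well and attached overnight before compound-containing medium was added. BT474 is a […] subclone grown in RPMI-1640 with 10% FBS and 250 µg/ml insulin. MCF7 stable clones carried either empty pcDNA3 or VEGFR-3. Mean ± SEM, ≥3 experiments, two-tailed t test.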

MCF7 [5] = test: Cytotoxicity against human MCF7 cells expressing VEGFR3 assessed as cell viability at 1 uM after 48 hrs by MTS assay; type: functional, cell-based; method in brief: as §2
MCF7 [6] = test: Cytotoxicity against human MCF7 cells expressing VEGFR3 assessed as cell viability at 10 uM after 48 hrs by MTS assay; type: functional; method in brief: as §2
MCF7 [7] = test: Antiproliferative activity against human MCF7 cells at 10 uM after 48 hrs by BrdU incorporation assay; type: functional, cell-based
Method in brief: (§3)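 Cells plated at 2.5 × 10^3 per well and allowed to attach overnight. Fresh growth medium with or without compound was added along with BrdU labelling reagent, and cells were incubated for the set time. BrdU incorporation was then read with a kit per the manufacturer. Data are mean ± SEM of three or more independent experiments, compared by two-tailed Student's t test.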

MCF7 [8] = test: Antiproliferative activity against human MCF7 cells expressing VEGFR3 at 0.1 to 10 uM by BrdU incorporation assay; type: functional, cell-based; settings: TDE = time-dependent effect; method in brief: as §3
MCF7 [9] = test: Induction of apoptosis in human MCF7 cells expressing VEGFR3 after 48 hrs by TUNEL assay; type: functional, cell-based
BT-474 [10] = test: Relocalization of FAK-VEGFR3 complex from cytoplasm to nucleus in human BT474 cells at 10 uM after 24 hrs by confocal microscopy; type: functional, cell-based
Method in brief: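 BT474 cells given DMSO or 10 µM compound for 24 h, dual-immunostained for FAK (Alexa Fluor 488) and VEGFR-3 (Alexa Fluor 546), imaged by confocal microscopy; percentage of colocalized FAK/VEGFR-3 molecules derived by scatter-plot analysis.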

[11] = target: Vascular endothelial growth factor receptor 3 (Homo sapiens) (UniProt P35916); test: Inhibition of VEGFR3 phosphorylation in human BT474 cells assessed as partial dephosphorylation at Tyr1063/1068 activation loop at 1 to 10 uM by Western blotting; type: cell-based; settings: BT-474, TDE = time-dependent effect
[12] = target: Vascular endothelial growth factor receptor 3 (Homo sapiens) (UniProt P35916); test: Inhibition of VEGFR3 phosphorylation in human BT474 cells assessed as complete dephosphorylation at Tyr1063/1068 activation loop at 1 to 10 uM by Western blotting; type: cell-based; settings: BT-474, TDE = time-dependent effect
Method in brief: (§4)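 BT474 cells were exposed for 24 h to increasing doses (1 and 10 µM). Western blots of lysates were probed with a phospho-specific VEGFR-3 antibody for Tyr1063/1068 in the kinase activation loop.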

[13] = target: Vascular endothelial growth factor receptor 3 (Homo sapiens) (UniProt P35916); test: Inhibition of VEGFR3 phosphorylation in human BT474 cells assessed as partial dephosphorylation at Tyr1063/1068 activation loop after 24 hrs by Western blotting; type: cell-based; settings: BT-474; method in brief: as §4
[14] = target: Vascular endothelial growth factor receptor 3 (Homo sapiens) (UniProt P35916); test: Inhibition of VEGFR3 phosphorylation in human BT474 cells assessed as complete dephosphorylation at Tyr1063/1068 activation loop after 24 hrs by Western blotting; type: cell-based; settings: BT-474; method in brief: as §4
[15] = target: Vascular endothelial growth factor receptor 3 (Homo sapiens) (UniProt P35916); test: Inhibition of VEGFR3 phosphorylation in human MCF7 cells expressing VEGFR3 cells assessed as partial dephosphorylation at Tyr1063/1068 activation loop at 1 uM after 24 hrs by Western blotting; type: cell-based
[16] = target: Vascular endothelial growth factor receptor 3 (Homo sapiens) (UniProt P35916); test: Inhibition of VEGFR3 phosphorylation in human MCF7 cells expressing VEGFR3 assessed as complete dephosphorylation at Tyr1063/1068 activation loop at 10 uM by Western blotting; type: cell-based
[17] = target: Vascular endothelial growth factor receptor 3 (Homo sapiens) (UniProt P35916); test: Inhibition of VEGFR3 phosphorylation in human MCF7 cells expressing VEGFR3 assessed as partial dephosphorylation at Tyr1063/1068 activation loop at 1 to 10 uM by Western blotting; type: cell-based; settings: TDE = time-dependent effect
[18] = target: Vascular endothelial growth factor receptor 3 (Homo sapiens) (UniProt P35916); test: Inhibition of VEGFR3 phosphorylation in human MCF7 cells expressing VEGFR3 assessed as complete dephosphorylation at Tyr1063/1068 activation loop at 1 to 10 uM by Western blotting; type: cell-based; settings: TDE = time-dependent effect
[19] = target: Vascular endothelial growth factor receptor 3 (Homo sapiens) (UniProt P35916); test: Inhibition of VEGFR3 phosphorylation in human MCF7 cells expressing VEGFR3 assessed as partial dephosphorylation at Tyr1063/1068 activation loop after 24 hrs by Western blotting; type: cell-based
[20] = target: Vascular endothelial growth factor receptor 3 (Homo sapiens) (UniProt P35916); test: Inhibition of VEGFR3 phosphorylation in human MCF7 cells expressing VEGFR3 assessed as complete dephosphorylation at Tyr1063/1068 activation loop after 24 hrs by Western blotting; type: cell-based
[21] = target: Focal adhesion kinase 1 (Homo sapiens) (UniProt Q05397); test: Inhibition of FAK phosphorylation in human MCF7 cells expressing VEGFR3 cells assessed as decrease in total phosphorylation at 10 uM after 24 hrs by immunoprecipitation technique; type: cell-based
Method in brief: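 MCF7-VEGFR-3 and BT474 cells were treated for 24 h at 10 µM or 1 µM. FAK was immunoprecipitated and blotted with anti-phosphotyrosine antibody 4G10 to assess total FAK tyrosine phosphorylation.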

BT-474 [22] = test: Cytotoxicity against human BT474 cells after 72 hrs by MTS assay; type: functional, cell-based; settings: BT-474, 72 h; method in brief: as §1
MDA-MB-231 = test: Cytotoxicity against human MDA-MB-231 cells after 72 hrs by MTS assay; type: functional, cell-based; settings: MDA-MB-231, 72 h; method in brief: as §1
T47D = test: Cytotoxicity against human T47D cells after 72 hrs by MTS assay; type: functional, cell-based; method in brief: as §1
MIA PaCa-2 = test: Cytotoxicity against human MIAPaCa2 cells after 72 hrs by MTS assay; type: functional, cell-based; settings: MIA PaCa-2, 72 h; method in brief: as §1

Vascular endothelial growth factor receptor 3 (Homo sapiens), sequence (P35916 whole entry): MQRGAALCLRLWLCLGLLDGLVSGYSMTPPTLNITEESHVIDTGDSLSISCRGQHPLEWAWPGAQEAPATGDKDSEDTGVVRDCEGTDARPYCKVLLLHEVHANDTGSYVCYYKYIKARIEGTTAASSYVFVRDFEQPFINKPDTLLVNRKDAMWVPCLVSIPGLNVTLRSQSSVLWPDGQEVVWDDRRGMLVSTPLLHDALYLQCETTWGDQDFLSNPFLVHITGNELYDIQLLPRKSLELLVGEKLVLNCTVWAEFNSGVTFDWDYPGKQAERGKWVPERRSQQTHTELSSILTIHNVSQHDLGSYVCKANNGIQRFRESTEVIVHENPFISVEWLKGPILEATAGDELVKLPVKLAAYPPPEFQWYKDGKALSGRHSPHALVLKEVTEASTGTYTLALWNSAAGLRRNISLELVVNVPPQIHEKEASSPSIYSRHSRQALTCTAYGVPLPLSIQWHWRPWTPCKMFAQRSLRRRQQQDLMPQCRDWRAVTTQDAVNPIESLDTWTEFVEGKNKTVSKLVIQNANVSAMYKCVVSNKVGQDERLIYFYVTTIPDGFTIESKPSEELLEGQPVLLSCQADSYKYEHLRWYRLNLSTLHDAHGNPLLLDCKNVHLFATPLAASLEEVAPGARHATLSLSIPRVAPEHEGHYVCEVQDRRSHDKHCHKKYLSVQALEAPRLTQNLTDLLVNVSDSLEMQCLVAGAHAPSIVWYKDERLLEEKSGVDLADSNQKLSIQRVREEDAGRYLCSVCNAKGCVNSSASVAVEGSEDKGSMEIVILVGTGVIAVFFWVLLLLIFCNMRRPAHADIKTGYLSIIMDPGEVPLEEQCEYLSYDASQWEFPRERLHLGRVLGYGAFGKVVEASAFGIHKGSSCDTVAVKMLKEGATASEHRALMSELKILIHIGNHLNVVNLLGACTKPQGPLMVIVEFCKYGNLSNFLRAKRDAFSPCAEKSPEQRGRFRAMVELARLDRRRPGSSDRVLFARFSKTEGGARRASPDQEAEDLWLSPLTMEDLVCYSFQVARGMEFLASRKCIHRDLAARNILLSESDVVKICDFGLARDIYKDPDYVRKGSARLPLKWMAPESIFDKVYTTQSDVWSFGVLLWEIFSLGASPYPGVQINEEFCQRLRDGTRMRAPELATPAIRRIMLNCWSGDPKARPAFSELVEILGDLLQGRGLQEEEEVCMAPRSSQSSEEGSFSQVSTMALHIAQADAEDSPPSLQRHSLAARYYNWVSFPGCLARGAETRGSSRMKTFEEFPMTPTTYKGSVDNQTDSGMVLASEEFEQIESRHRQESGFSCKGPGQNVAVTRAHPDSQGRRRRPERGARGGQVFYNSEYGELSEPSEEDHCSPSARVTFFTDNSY
Focal adhesion kinase 1 (Homo sapiens), sequence (Q05397 2-1052 limits assumed): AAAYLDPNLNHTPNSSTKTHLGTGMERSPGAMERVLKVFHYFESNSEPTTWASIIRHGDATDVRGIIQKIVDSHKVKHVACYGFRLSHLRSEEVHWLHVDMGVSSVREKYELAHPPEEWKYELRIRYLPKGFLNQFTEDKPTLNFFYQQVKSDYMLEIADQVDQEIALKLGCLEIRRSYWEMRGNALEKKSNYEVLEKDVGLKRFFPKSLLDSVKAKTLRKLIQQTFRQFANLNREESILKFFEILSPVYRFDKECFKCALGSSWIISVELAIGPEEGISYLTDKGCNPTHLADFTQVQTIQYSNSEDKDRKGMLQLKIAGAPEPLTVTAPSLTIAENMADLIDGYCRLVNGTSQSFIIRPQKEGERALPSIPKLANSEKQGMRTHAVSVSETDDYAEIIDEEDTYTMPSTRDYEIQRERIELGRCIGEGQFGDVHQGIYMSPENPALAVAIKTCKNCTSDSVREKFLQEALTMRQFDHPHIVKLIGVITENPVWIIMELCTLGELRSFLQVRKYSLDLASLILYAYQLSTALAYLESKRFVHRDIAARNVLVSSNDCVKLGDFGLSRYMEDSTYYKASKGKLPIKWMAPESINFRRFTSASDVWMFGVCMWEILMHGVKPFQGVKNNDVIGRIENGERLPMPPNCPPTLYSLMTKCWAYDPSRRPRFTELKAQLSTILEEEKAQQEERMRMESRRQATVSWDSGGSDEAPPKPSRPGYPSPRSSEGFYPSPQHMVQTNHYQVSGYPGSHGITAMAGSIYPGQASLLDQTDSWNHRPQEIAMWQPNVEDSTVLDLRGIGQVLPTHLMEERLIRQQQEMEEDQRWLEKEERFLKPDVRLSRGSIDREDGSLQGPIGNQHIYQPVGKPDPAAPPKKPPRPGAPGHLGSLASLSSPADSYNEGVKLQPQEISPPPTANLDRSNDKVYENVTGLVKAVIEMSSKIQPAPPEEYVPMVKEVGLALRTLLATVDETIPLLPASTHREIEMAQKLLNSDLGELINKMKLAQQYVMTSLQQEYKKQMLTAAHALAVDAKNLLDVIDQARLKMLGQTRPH

- Activity [11]: tde
- Activity [12]: tde
- Activity [13]: Dose-dependent effect
- Activity [14]: Dose-dependent effect
- Activity [15]: Active
- Activity [16]: Active
- Activity [17]: tde
- Activity [18]: tde
- Activity [19]: Dose-dependent effect
- Activity [20]: Dose-dependent effect
- Activity [21]: Active
SMILES: CN(C)CCN(Cc1ccc(Cl)cc1)c1ccccn1.Cl [CHLORPYRAMIN HYDROCHLORIDE]
- Activity (BT-474 [1]): 20%
- Activity (MCF7 [2]): 20%
- Activity (MCF7 [3]): inactive
- IC50 (COLO 205): 1000 nM
- IC50 (SAOS-2): 1000 nM
- IC50 (A-375): 1000 nM
- Activity (MCF7 [4]): Active
- Activity (MCF7 [5]): Active
- fold change (FC) (MCF7 [6]): 2
- Activity (MCF7 [7]): inactive
- Activity (MCF7 [8]): tde
- Activity (MCF7 [9]): Dose-dependent effect
- Activity (BT-474 [10]): Active
- IC50 (BT-474 [22]): 1000 nM
- IC50 (MDA-MB-231): 1000 nM
- IC50 (T47D): 1000 nM
- IC50 (MIA PaCa-2): 1000 nM

Reference: ChEMBL document CHEMBL1158487, “Small molecule chloropyramine hydrochloride (C4) targets the binding site of focal adhesion kinase and vascular endothelial growth factor receptor 3 and suppresses breast cancer growth in vivo” (J Med Chem, 2009)
